The results in this text go back to ChEMBL document CHEMBL5038641, “Development of PDE6D and CK1α Degraders through Chemical Derivatization of FPFT-2216” (J Med Chem, 2022).

Assay [1] deals with T1, Protein cereblon/Zinc finger protein Aiolos (Homo sapiens) (UniProt Q96SW2+Q9UKT9). As to the kind of experiment: Protac activity at CRBN/IKZF3 in human Jurkat cells assessed as induction of IKZF3 degradation measured after 4 hrs by Immunoblotting analysis. The format is cell-based. The method in brief:
(§1)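 Jurkat or MM.1S cells given the indicated concentrations, up to 1 µM, for 4 h. RIPA lysates (30 min on ice) with 20 μg protein per lane were separated by SDS-PAGE and transferred to nitrocellulose. Blots were probed for PDE6D, IKZF1 (1:1000), IKZF3 (1:1000) and CK1α, with β-actin control and IRDye fluorescent secondary detection.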

Assay [2] addresses T2, Protein cereblon/Retinal rod rhodopsin-sensitive cGMP 3',5'-cyclic phosphodiesterase subunit delta (Homo sapiens, UniProt O43924+Q96SW2). As to the kind of experiment: Protac activity at CRBN/PDE6D in human MOLT-4 cells assessed as induction of PDE6D degradation at 1 microM measured after 4 hrs by Immunoblotting analysis. The format is cell-based. In outline: (§2)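 MOLT4 cells treated for 4 h, either at a single 1 µM screening dose or across a concentration series. Lysates were made in RIPA with protease/phosphatase inhibitors, and 20 μg protein was resolved by SDS-PAGE and transferred to nitrocellulose. PDE6D, IKZF1, IKZF3 and CK1α were immunoblotted against β-actin and detected with IRDye secondaries.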
Target sequence in this assay (O43924 whole entry, looked up): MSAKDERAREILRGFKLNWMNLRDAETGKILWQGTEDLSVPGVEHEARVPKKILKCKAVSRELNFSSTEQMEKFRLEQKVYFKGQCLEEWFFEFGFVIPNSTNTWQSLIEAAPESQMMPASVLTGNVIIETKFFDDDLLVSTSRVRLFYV
Target sequence in this assay (Q96SW2 whole entry, looked up): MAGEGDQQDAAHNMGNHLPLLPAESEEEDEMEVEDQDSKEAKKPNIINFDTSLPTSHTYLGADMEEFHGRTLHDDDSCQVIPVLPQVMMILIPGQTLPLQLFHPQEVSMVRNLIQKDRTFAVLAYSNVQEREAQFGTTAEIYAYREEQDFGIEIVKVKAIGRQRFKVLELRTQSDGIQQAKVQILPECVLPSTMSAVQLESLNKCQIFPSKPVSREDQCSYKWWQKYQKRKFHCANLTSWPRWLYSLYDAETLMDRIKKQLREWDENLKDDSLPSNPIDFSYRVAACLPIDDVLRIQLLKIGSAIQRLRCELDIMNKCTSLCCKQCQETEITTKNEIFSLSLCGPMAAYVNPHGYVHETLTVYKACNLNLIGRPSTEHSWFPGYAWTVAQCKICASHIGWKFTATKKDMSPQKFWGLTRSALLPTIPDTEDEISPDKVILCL

For assay [3], the target named is T3, Cereblon/Ikaros (Homo sapiens) (UniProt Q96SW2+Q13422). As to the kind of experiment: Protac activity at CRBN/IKZF1 in human MOLT-4 cells assessed as induction of IKZF1 degradation at 1 microM measured after 4 hrs by Immunoblotting analysis. The format is cell-based. In outline:
as §2

Assay [4] addresses T1, Protein cereblon/Zinc finger protein Aiolos (Homo sapiens). As to the kind of experiment: Protac activity at CRBN/IKZF3 in human MOLT-4 cells assessed as induction of IKZF3 degradation at 1 microM measured after 4 hrs by Immunoblotting analysis. The format is cell-based. The method in brief: as §2
For assay [5], the target named is T4, Cereblon/Casein kinase I alpha (Homo sapiens) (UniProt P48729+Q96SW2). As to the kind of experiment: Protac activity at CRBN/CK1alpha in human MOLT-4 cells assessed as induction of CK1alpha degradation at 1 microM measured after 4 hrs by Immunoblotting analysis. The format is cell-based. The method in brief: as §2
Assay [6] concerns the target T2, Protein cereblon/Retinal rod rhodopsin-sensitive cGMP 3',5'-cyclic phosphodiesterase subunit delta. As to the kind of experiment: Protac activity at CRBN/PDE6D in human MOLT-4 cells assessed as induction of PDE6D degradation measured after 4 hrs by Immunoblotting analysis. The format is cell-based. In outline: as §2
For assay [7], the target named is T3, Cereblon/Ikaros (Homo sapiens). As to the kind of experiment: Protac activity at CRBN/IKZF1 in human MOLT-4 cells assessed as induction of IKZF1 degradation measured after 4 hrs by Immunoblotting analysis. The format is cell-based. In outline: as §2
Assay [8] has as its target T1, Protein cereblon/Zinc finger protein Aiolos (Homo sapiens). As to the kind of experiment: Protac activity at CRBN/IKZF3 in human MOLT-4 cells assessed as induction of IKZF3 degradation measured after 4 hrs by Immunoblotting analysis. Format: cell-based. The method in brief: as §2
Assay [9] deals with T2, Protein cereblon/Retinal rod rhodopsin-sensitive cGMP 3',5'-cyclic phosphodiesterase subunit delta. As to the kind of experiment: Protac activity at CRBN/PDE6D in human Jurkat cells assessed as induction of PDE6D degradation measured after 4 hrs by Immunoblotting analysis. Format: cell-based. In outline:
as §1

The target of assay [10] is T3, Cereblon/Ikaros (Homo sapiens). As to the kind of experiment: Protac activity at CRBN/IKZF1 in human Jurkat cells assessed as induction of IKZF1 degradation measured after 4 hrs by Immunoblotting analysis. The format is cell-based. The method in brief:
as §1

The target in assay [11] is T2, Protein cereblon/Retinal rod rhodopsin-sensitive cGMP 3',5'-cyclic phosphodiesterase subunit delta. As to the kind of experiment: Protac activity at CRBN/PDE6D in human MM1.S cells assessed as induction of PDE6D degradation measured after 4 hrs by Immunoblotting analysis. The format is cell-based. In outline: as §1
Assay [12] addresses T3, Cereblon/Ikaros (Homo sapiens). As to the kind of experiment: Protac activity at CRBN/IKZF1 in human MM1.S cells assessed as induction of IKZF1 degradation measured after 4 hrs by Immunoblotting analysis. The format is cell-based. In outline: as §1
Assay [13] has as its target T1, Protein cereblon/Zinc finger protein Aiolos (Homo sapiens). As to the kind of experiment: Protac activity at CRBN/IKZF3 in human MM1.S cells assessed as induction of IKZF3 degradation measured after 4 hrs by Immunoblotting analysis. Format: cell-based. In outline:
as §1

In assay [14] the target is T4, Cereblon/Casein kinase I alpha (Homo sapiens). As to the kind of experiment: Protac activity at CRBN/CK1alpha in human MM1.S cells assessed as induction of CK1alpha degradation at 40 nM measured after 4 hrs by Immunoblotting analysis. The format is cell-based. In outline:
as §1

Assay [15] has as its system MIA PaCa-2. As to the kind of experiment: Antiproliferative activity against human MIA PaCa-2 cells assessed as reduction in cell viability measured after 3 days by Celltiter-Glo assay. The format is functional, cell-based. Particulars: for Activity: time 3.0 day; for IC50: MIA PaCa-2, 72 h. The method in brief:
(§3)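 Cells grown per supplier recommendations with 10% FBS plus penicillin/streptomycin and mycoplasma-checked. 800 cells per well in 384-well format, dosed the next day at the indicated concentrations; depending on the agent, dosing was once or daily. Viability was read by CellTiter-Glo luminescence after three days of treatment, with a 20 min incubation before reading.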

Assay [16] relates to AGS. As to the kind of experiment: Antiproliferative activity against human AGS cells assessed as reduction in cell viability measured after 3 days by Celltiter-Glo assay. The format is functional, cell-based. The note with it: for Activity: time 3.0 day; for IC50: 72 h. The method in brief:
as §3

Assay [17] has as its system NCI-H358. As to the kind of experiment: Antiproliferative activity against human NCI-H358 cells assessed as reduction in cell viability measured after 3 days by Celltiter-Glo assay. Particulars: for Activity: time 3.0 day; for IC50: NCI-H358, 72 h. Format: functional, cell-based. The method in brief: as §3
For assay [18], the system named is PaTu 8988t. As to the kind of experiment: Antiproliferative activity against human PaTu 8988t cells assessed as reduction in cell viability measured after 3 days by Celltiter-Glo assay. The format is functional, cell-based. The note with it: for Activity: time 3.0 day; for IC50: 72 h. In outline: as §3
Assay [19] deals with Retinal rod rhodopsin-sensitive cGMP 3',5'-cyclic phosphodiesterase subunit delta (Homo sapiens) (UniProt O43924). As to the kind of experiment: Induction of PDE6D degradation in human CRBN-null MOLT4 cells at 8 to 200 nM incubated for 4 hrs by Immunoblotting analysis. The format is cell-based. The note with it: MOLT-4, dose 8-200 nM.
The target of assay [20] is DNA-binding protein Ikaros (Homo sapiens) (UniProt Q13422). As to the kind of experiment: Induction of IKZF1 degradation in human CRBN-null MOLT4 cells at 8 to 200 nM incubated for 4 hrs by Immunoblotting analysis. The format is cell-based. Particulars: MOLT-4, dose 8-200 nM.
Assay [21] concerns the target T3, Cereblon/Ikaros (Homo sapiens). As to the kind of experiment: Protac activity at CRBN/IKZF1 in human MOLT-4 cells assessed as induction of IKZF1 degradation at 250 nM measured after 4 hrs by proteome mass spectrometry.
For assay [22], the target named is T1, Protein cereblon/Zinc finger protein Aiolos (Homo sapiens). As to the kind of experiment: Protac activity at CRBN/IKZF3 in human MOLT-4 cells assessed as induction of IKZF3 degradation at 250 nM measured after 4 hrs by proteome mass spectrometry.

Active and inactive are the calls of the source. The calls are words filed in the database; no cut-off is given here.

T4 sequence (P48729 2-337 limits assumed): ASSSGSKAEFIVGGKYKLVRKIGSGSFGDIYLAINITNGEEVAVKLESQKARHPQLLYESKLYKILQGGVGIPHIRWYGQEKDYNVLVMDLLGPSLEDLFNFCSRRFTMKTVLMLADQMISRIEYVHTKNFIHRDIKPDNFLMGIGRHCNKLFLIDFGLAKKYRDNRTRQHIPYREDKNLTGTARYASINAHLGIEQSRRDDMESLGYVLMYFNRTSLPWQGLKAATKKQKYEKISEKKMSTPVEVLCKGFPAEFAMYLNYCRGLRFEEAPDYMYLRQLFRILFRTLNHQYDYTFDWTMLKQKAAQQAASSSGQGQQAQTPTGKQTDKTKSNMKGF
T4 sequence (Q96SW2 whole entry partner): as the sequence (Q96SW2 whole entry, looked up) above
T1 sequence (Q96SW2 whole entry, looked up): as above
T1 sequence (Q9UKT9 whole entry, looked up): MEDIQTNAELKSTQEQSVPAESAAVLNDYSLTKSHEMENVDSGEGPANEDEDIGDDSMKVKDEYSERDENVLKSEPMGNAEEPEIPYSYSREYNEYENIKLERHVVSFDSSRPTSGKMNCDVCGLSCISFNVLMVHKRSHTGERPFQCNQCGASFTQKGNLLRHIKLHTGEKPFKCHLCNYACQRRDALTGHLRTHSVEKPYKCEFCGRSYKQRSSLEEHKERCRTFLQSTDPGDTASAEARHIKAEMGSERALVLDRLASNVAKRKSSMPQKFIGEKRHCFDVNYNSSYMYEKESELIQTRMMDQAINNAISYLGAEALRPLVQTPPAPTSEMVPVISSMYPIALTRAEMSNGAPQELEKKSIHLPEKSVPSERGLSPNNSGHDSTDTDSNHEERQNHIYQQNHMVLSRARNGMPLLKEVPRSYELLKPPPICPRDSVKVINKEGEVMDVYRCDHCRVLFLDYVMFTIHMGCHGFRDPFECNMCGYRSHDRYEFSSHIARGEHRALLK
DNA-binding protein Ikaros (Homo sapiens), sequence (Q13422 whole entry): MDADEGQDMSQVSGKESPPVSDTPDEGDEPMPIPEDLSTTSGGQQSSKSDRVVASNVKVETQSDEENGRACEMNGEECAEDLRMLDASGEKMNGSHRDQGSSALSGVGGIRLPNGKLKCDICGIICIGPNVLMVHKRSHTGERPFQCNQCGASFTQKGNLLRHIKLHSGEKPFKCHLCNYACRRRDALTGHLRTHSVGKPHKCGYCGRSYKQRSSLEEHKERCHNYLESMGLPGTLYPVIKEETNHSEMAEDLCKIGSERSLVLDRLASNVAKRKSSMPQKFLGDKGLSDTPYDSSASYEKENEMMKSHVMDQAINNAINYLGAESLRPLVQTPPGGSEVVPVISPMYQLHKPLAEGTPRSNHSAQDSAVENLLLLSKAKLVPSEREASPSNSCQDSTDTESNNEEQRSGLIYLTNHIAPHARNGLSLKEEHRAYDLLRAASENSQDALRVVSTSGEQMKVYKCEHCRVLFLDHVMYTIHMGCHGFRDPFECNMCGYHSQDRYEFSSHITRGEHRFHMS
Retinal rod rhodopsin-sensitive cGMP 3',5'-cyclic phosphodiesterase subunit delta (Homo sapiens), sequence (O43924 whole entry): as the sequence (O43924 whole entry, looked up) above

Regarding `CSc1cscc1-c1cn(C2CCC(=O)NC2=O)nn1` (stereo unspecified), the result in assay [1], in assay [3], in [4], in assay [5], in assay [7] and in [8] was inactive. Besides, the outcome in [10], in assay [12], in [13], in assay [15], in assay [16] and in [17] was inactive. The result in [18] was inactive. Also, the outcome in assay [2], in [6], in assay [9] and in assay [11] was Active. Besides, in assay [14], the Activity was found to be 50%.
Take `C=C(F)C(=O)N1CCN(c2nc(OC[C@@H]3CCCN3C)nc3c2CCN(c2cccc4cccc(Cl)c24)C3)C[C@@H]1CC#N` [ADAGRASIB]: the IC50 in assay [15] was determined as 4 nM; in assay [16] it was 1400 nM; in [17], 6 nM; in assay [18], 3000 nM.
As to `CNc1nccc(CN([C@H]2CC[C@H](N)CC2)S(=O)(=O)c2ccc(S(=O)(=O)N(Cc3ccc(Cl)cc3)C3CCCC3)cc2)n1`, the IC50 in [15] is 507 nM; in assay [16] it was 1200 nM; in assay [17] it was 954 nM; in assay [18], 1200 nM.
For the compound `COc1cscc1-c1cn(C2CCC(=O)NC2=O)nn1` (stereo unspecified), the result in assay [19], in [15], in assay [16], in assay [17], in assay [18] and in assay [20] was inactive.
For the compound `COc1c(-c2cn(C3CCC(=O)NC3=O)nn2)csc1C(=O)NC1CCCC1` (stereo unspecified), the result in assay [2], in assay [3] and in assay [4] was inactive. The Activity in [5] came to 70%.
For the compound `COc1c(-c2cn(C3CCC(=O)NC3=O)nn2)csc1C(=O)N1CCCC1` (stereo unspecified), the outcome in assay [2], in [3], in assay [4], in assay [21] and in [22] was inactive. Besides, the Activity in assay [5] was found to be 70%.
On to `O=C1CCC(n2cc(-c3ccsc3)nn2)C(=O)N1` (stereo unspecified), for which the outcome in assay [2] and in assay [5] was Active. Further, the DC50 in assay [6], in assay [9] and in assay [11] was below 200 nM in each case. The result in [15], in [16], in assay [17] and in assay [18] was inactive.
